# From ChEMBL document CHEMBL4177526, “Discovery and structure activity relationship of the first potent cryptosporidium FIKK kinase inhibitor” (Bioorg Med Chem, 2017)
# The source made the active and inactive calls. No cut-off for these calls is given here.
# Legend:
# [1] = Inhibition of Cryptosporidium parvum CDPK6
# [2] = Inhibition of Cryptosporidium parvum Iowa II ser/Thr protein kinase FIKK
# [3] = target: Calcium-dependent protein kinase 2 (Cryptosporidium parvum, UniProt Q6S4V9); assay: Inhibition of Cryptosporidium parvum calcium-dependent protein kinase 2
# [4] = system: Cryptosporidium parvum Iowa II; assay: Inhibition of Cryptosporidium parvum Iowa II cyclin-dependent kinase 3 assessed as change in melting temperature by DSLS method
# [5] = target: Cell division control protein 28, putative (Cryptosporidium parvum (strain Iowa II)) (UniProt A3FPL9); assay: Inhibition of Cryptosporidium parvum Iowa II cell division control protein 28 assessed as change in melting temperature by DSLS method
# [6] = Inhibition of Cryptosporidium parvum Iowa II cyclin-dependent kinase 3
# [7] = system: Cryptosporidium parvum Iowa II; assay: Inhibition of Cryptosporidium parvum Iowa II glycogen synthase kinase assessed as change in melting temperature by DSLS method
# [8] = target: Mitogen-activated protein kinase kinase kinase kinase 4 (Homo sapiens) (UniProt O95819); assay: Inhibition of human MAP4K4 at 1 uM relative to control
# [9] = target: Vascular endothelial growth factor receptor 2 (Homo sapiens) (UniProt P35968); assay: Inhibition of human KDR at 1 uM relative to control
# [10] = target: Mitogen-activated protein kinase (Cryptosporidium parvum (strain Iowa II), UniProt A3FQ79); assay: Inhibition of Cryptosporidium parvum Iowa II mitogen-activated protein kinase
# [11] = target: Calcium/calmodulin-dependent protein kinase with a kinase domain and 2 calmodulin-like EF hands (Cryptosporidium parvum (strain Iowa II), UniProt Q5CZ29); assay: Inhibition of Cryptosporidium parvum Iowa II calcium/calmodulin-dependent protein kinase with a kinase domain and 2 calmodulin-like EF hands
# [12] = target: Calcium/calmodulin-dependent protein kinase with a kinase domain and 2 calmodulin-like EF hands (Cryptosporidium parvum (strain Iowa II)) (UniProt Q5CZ29); assay: Inhibition of Cryptosporidium parvum Iowa II calcium/calmodulin-dependent protein kinase with a kinase domain and 2 calmodulin-like EF hands assessed as change in melting temperature by DSLS method
# Cryptosporidium parvum [13] = assay: Inhibition of Cryptosporidium parvum CDPK1 assessed as increase in thermal stabilization
# Cryptosporidium parvum [14] = assay: Inhibition of recombinant Cryptosporidium parvum FIKK assessed as change in melting temperature at 50 uM by differential static light scattering method
# [15] = Inhibition of Cryptosporidium parvum CDPK1 using PLARTLSVAGLPGKK peptide as substrate by NADH coupled LDH-PK ATPase assay
# Outline: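 NADH-coupled LDH-PK ATPase read-out with 1.2 nM recombinant CpCDPK1, 0.25 mM ATP, 0.1 mM Syntide 2.0 peptide and 2 mM CaCl2. Inhibitors were made as 10 mM DMSO stocks and tested in 2-fold serial dilutions. IC50 is the average of triplicate experiments.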
# [16] = target: Mitogen-activated protein kinase 14 (Homo sapiens) (UniProt Q16539); assay: Inhibition of human p38alpha at 1 uM relative to control
# [17] = Inhibition of recombinant Cryptosporidium parvum FIKK using RRRAPSFYRK peptide as substrate by NADH coupled LDH-PK ATPase assay
# [18] = Inhibition of Cryptosporidium parvum Iowa II calcium/calmodulin-dependent protein kinase
# Cryptosporidium parvum [19] = assay: Inhibition of Cryptosporidium parvum CDPK6 assessed as change in melting temperature by DSLS method
# [20] = target: Cgd5_820 protein (Cryptosporidium parvum) (UniProt F0X4H1); assay: Inhibition of Cryptosporidium parvum calcium/calmodulin dependent protein kinase with a kinase domain and 4 calmodulin like EF hands assessed as change in melting temperature by DSLS method
# [21] = target: Calcium/calmodulin-dependent protein kinase with a kinase domain and 4 calmodulin like EF hands (Cryptosporidium parvum (strain Iowa II)) (UniProt Q5CYL9); assay: Inhibition of Cryptosporidium parvum Iowa II calcium/calmodulin-dependent protein kinase with a kinase domain and 4 calmodulin like EF hands assessed as change in melting temperature by DSLS method
# Cryptosporidium parvum [22] = assay: Antiparasitic activity against Cryptosporidium parvum Iowa oocysts infected in human HCT8 cells pretreated prior to infection measured after 48 hrs by fluorescein labeled Vicia villosa lectin/Hoechst 33258 staining based epifluorescence microscopic analysis; format: functional, organism-based
# Outline: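 HCT-8 cells grown in RPMI-1640 with 10% heat-inactivated FBS and penicillin. Three-fold compound dilutions in culture medium were added to confluent cells before about 5500 excysted C. parvum Iowa oocysts per well. After 48 h, cells were fixed with 4% paraformaldehyde and permeabilized. Vacuoles were stained with fluorescein-Vicia villosa lectin (1.33 µg/mL, 1 h, 37 °C) and nuclei with Hoechst 33258, then imaged by epifluorescence microscopy.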
# [23] = Inhibition of Cryptosporidium parvum Iowa II glycogen synthase kinase
# [24] = Inhibition of Cryptosporidium parvum Iowa II serine/threonine-protein kinase Nek2
# Cgd5_820 protein = Cgd5_820 protein (Cryptosporidium parvum, UniProt F0X4H1); assay: Inhibition of Cryptosporidium parvum calcium/calmodulin dependent protein kinase with a kinase domain and 4 calmodulin like EF hands
# [25] = target: Calcium/calmodulin-dependent protein kinase with a kinase domain and 4 calmodulin like EF hands (Cryptosporidium parvum (strain Iowa II), UniProt Q5CYL9); assay: Inhibition of Cryptosporidium parvum Iowa II calcium/calmodulin-dependent protein kinase with a kinase domain and 4 calmodulin like EF hands
# [26] = target: Vascular endothelial growth factor receptor 2 (Homo sapiens) (UniProt P35968); assay: Inhibition of human KDR at 100 nM relative to control
# [27] = target: Calcium-dependent protein kinase 2 (Cryptosporidium parvum) (UniProt Q6S4V9); assay: Inhibition of Cryptosporidium parvum calcium-dependent protein kinase 2 assessed as change in melting temperature by DSLS method
# [28] = system: Cryptosporidium parvum Iowa II; assay: Inhibition of Cryptosporidium parvum Iowa II Serine/threonine-protein kinase Nek2 assessed as change in melting temperature by DSLS method
# [29] = Ratio of EC50 for antiparasitic activity against Cryptosporidium parvum Iowa oocysts infected in human HCT8 cells to IC50 for Cryptosporidium parvum CDPK1; format: functional
# [30] = Ratio of EC50 for antiparasitic activity against Cryptosporidium parvum Iowa oocysts infected in human HCT8 cells to IC50 for recombinant Cryptosporidium parvum FIKK; format: functional, cell-based
# [31] = system: Cryptosporidium parvum Iowa II; assay: Inhibition of Cryptosporidium parvum Iowa II calcium/calmodulin-dependent protein kinase assessed as change in melting temperature by DSLS method
# [32] = target: Cell division control protein 28, putative (Cryptosporidium parvum (strain Iowa II), UniProt A3FPL9); assay: Inhibition of Cryptosporidium parvum Iowa II cell division control protein 28
# [33] = target: Mitogen-activated protein kinase (Cryptosporidium parvum (strain Iowa II)) (UniProt A3FQ79); assay: Inhibition of Cryptosporidium parvum Iowa II mitogen-activated protein kinase assessed as change in melting temperature by DSLS method
# Cryptosporidium parvum [34] = assay: Antiparasitic activity against Cryptosporidium parvum isolate AUCP-1 sporozoites infected in human HCT8 cells treated for 24 hrs followed by compound washout and supplemented with fresh medium containing compound at 24 intervals; format: functional, organism-based; details: isolate AUCP-1, HCT-8, 24 h
# [35] = Efflux ratio of permeability in human Caco2 cells; format: ADME, cell-based; details: Caco-2
# [36] = Permeability in human Caco2 cells; format: ADME, cell-based; details: Caco-2, read-out: permeability
# [37] = Cryptosporidium parvum, Iowa, HCT-8, read-out: EC50
# Sequence of Vascular endothelial growth factor receptor 2 (Homo sapiens) (P35968 whole entry): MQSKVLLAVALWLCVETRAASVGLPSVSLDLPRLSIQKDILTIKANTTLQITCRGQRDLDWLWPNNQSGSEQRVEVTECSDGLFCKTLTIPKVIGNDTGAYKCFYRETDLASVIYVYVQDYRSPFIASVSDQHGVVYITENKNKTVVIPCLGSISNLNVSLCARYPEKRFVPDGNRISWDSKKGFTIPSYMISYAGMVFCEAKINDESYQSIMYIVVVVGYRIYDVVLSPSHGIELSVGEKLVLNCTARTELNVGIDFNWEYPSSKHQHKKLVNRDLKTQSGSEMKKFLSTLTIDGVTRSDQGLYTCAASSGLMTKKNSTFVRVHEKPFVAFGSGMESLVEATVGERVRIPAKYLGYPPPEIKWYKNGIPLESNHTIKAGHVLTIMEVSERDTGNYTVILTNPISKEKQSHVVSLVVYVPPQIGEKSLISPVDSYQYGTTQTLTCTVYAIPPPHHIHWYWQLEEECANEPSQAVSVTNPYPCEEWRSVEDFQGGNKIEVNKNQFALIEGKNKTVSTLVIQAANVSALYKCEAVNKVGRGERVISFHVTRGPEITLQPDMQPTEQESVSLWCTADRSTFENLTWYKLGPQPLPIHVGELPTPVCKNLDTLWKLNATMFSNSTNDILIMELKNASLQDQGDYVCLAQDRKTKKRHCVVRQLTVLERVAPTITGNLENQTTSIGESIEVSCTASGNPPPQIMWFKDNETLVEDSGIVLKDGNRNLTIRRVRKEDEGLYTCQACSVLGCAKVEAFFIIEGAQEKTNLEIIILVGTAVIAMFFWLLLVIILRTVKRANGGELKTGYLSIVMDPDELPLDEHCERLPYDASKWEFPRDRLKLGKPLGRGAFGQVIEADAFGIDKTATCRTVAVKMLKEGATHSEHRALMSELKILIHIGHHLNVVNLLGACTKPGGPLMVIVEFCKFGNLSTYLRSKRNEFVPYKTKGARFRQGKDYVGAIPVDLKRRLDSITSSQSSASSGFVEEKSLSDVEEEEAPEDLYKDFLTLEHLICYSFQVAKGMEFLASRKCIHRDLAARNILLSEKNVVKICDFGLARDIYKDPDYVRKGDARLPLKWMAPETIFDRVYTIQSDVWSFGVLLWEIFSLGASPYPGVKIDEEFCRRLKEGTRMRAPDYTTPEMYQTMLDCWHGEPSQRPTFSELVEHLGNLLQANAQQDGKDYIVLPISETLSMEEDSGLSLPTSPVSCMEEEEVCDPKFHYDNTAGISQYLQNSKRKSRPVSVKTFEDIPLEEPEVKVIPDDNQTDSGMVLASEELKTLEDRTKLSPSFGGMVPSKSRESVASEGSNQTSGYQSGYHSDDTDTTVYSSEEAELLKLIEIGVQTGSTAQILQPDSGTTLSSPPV
# Sequence of Mitogen-activated protein kinase 14 (Homo sapiens) (Q16539 whole entry): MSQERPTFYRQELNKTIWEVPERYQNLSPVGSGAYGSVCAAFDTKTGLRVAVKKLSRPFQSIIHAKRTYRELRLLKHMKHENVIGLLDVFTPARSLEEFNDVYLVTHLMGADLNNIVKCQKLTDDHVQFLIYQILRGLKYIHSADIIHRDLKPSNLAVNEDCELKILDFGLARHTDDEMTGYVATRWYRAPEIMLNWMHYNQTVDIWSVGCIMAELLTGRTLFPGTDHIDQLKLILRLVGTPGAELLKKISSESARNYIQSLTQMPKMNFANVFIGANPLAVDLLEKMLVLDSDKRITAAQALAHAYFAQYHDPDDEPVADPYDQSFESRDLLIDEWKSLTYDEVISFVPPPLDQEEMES
# Sequence of Calcium/calmodulin-dependent protein kinase with a kinase domain and 2 calmodulin-like EF hands (Cryptosporidium parvum (strain Iowa II)) (Q5CZ29 as listed by the source): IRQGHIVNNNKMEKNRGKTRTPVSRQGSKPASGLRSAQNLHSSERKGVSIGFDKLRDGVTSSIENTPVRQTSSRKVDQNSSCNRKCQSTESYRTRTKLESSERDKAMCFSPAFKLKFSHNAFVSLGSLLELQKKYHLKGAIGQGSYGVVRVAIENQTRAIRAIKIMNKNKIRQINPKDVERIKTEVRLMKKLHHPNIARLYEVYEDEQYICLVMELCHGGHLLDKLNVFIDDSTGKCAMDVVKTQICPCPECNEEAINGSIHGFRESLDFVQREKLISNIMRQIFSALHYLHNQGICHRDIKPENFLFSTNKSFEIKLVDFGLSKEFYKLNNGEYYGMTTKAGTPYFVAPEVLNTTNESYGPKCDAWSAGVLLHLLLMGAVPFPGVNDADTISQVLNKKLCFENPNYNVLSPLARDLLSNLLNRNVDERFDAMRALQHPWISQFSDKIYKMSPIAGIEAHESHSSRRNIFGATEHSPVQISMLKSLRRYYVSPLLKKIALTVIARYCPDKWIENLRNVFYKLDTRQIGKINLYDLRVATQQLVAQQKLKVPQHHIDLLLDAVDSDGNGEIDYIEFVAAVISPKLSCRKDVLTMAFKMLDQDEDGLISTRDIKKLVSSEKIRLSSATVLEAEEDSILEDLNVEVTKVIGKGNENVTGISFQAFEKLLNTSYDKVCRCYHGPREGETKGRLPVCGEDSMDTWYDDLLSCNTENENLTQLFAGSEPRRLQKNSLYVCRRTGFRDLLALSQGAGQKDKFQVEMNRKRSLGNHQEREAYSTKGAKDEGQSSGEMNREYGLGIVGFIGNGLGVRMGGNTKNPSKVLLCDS
# Sequence of Calcium/calmodulin-dependent protein kinase with a kinase domain and 2 calmodulin-like EF hands (Q5CZ29 whole entry, the tested form may be a part): as the sequence (Q5CZ29 as listed by the source) above
# Sequence of Calcium-dependent protein kinase 2 (Cryptosporidium parvum) (Q6S4V9 as listed by the source): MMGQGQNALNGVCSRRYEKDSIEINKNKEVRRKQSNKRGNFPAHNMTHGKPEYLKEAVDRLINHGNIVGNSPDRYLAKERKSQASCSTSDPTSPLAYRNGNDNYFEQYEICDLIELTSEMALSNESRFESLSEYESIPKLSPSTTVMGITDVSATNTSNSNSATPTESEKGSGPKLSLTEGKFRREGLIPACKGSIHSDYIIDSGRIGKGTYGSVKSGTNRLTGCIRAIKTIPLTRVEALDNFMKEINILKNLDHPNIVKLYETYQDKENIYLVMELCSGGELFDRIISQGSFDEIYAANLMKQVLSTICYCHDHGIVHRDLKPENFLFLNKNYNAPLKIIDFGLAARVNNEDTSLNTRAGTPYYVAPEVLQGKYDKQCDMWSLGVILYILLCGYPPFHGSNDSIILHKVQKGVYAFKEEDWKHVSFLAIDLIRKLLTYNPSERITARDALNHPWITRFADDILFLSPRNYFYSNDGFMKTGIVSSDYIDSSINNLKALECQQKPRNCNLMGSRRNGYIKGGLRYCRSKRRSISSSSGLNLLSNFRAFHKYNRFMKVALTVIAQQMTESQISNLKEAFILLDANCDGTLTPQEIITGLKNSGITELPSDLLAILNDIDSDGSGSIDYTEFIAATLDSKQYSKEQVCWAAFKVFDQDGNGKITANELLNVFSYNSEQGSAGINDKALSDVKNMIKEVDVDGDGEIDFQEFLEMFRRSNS
# Sequence of Calcium-dependent protein kinase 2 (Q6S4V9 whole entry): as the sequence (Q6S4V9 as listed by the source) above
compound,measurement,setting,value
Nc1nc(-c2cccc(Cl)c2)c(-c2ccc3ncccc3n2)s1 [GW780159X],IC50,[1],> 10000 nM
same,IC50,[2],3 nM
same,IC50,[3],> 10000 nM
same,ΔTm,[4],< 2 °C
same,ΔTm,[5],< 2 °C
same,IC50,[6],> 10000 nM
same,ΔTm,[7],< 2 °C
same,inhibition,[8],60%
same,inhibition,[9],67%
same,IC50,[10],> 10000 nM
same,IC50,[11],> 10000 nM
same,ΔTm,[12],< 2 °C
same,inhibition,Cryptosporidium parvum [13],Active
same,ΔTm,Cryptosporidium parvum [14],5.1 °C
same,IC50,[15],84 nM
same,inhibition,[16],50%
same,IC50,[17],3 nM
same,IC50,[18],> 10000 nM
same,ΔTm,Cryptosporidium parvum [19],< 2 °C
same,ΔTm,[20],< 2 °C
same,ΔTm,[21],< 2 °C
same,EC50,Cryptosporidium parvum [22]; [37],5500 nM
same,IC50,[23],> 10000 nM
same,IC50,[24],> 10000 nM
same,IC50,Cgd5_820 protein,> 10000 nM
same,IC50,[25],> 10000 nM
same,inhibition,[26],33%
same,ΔTm,[27],< 2 °C
same,ΔTm,[28],< 2 °C
same,Ratio,[29],66
same,Ratio,[30],1840
same,ΔTm,[31],< 2 °C
same,IC50,[32],> 10000 nM
same,ΔTm,[33],< 2 °C
CC(=O)Nc1nc(-c2cccc(Cl)c2)c(-c2ccc3ncccc3n2)s1,IC50,[15],330 nM
same,IC50,[17],> 10000 nM
COc1ccc(-c2nc(N)sc2-c2ccc3ncccc3n2)cc1,ΔTm,Cryptosporidium parvum [14],0.4 °C
same,IC50,[15],2600 nM
same,IC50,[17],> 10000 nM
CNc1nc(-c2cccc(Cl)c2)c(-c2ccc3ncccc3n2)s1,IC50,[15],1510 nM
same,IC50,[17],3600 nM
Nc1nc(-c2ccc(F)c(Cl)c2)c(-c2ccc3ncccc3n2)s1,ΔTm,Cryptosporidium parvum [14],3.6 °C
same,IC50,[15],450 nM
same,IC50,[17],25 nM
N#Cc1cccc(-c2nc(N)sc2-c2ccc3ncccc3n2)c1,IC50,[15],1500 nM
same,IC50,[17],4100 nM
Nc1nc(-c2ccc(F)cc2)c(-c2ccc3ncccc3n2)s1 [GW785804X],ΔTm,Cryptosporidium parvum [14],4.7 °C
same,IC50,[15],220 nM
same,IC50,[17],220 nM
Cc1ccnc2ccc(-c3sc(N)nc3-c3ccc(F)c(Cl)c3)nc12,IC50,[15],400 nM
same,IC50,[17],> 10000 nM
Nc1nc(-c2ccc(Cl)c(Cl)c2)c(-c2ccc3ncccc3n2)s1,IC50,[15],> 10000 nM
same,IC50,[17],750 nM
Nc1nc(-c2ccc(Cl)cc2)c(-c2ccc3ncccc3n2)s1,IC50,[15],375 nM
same,IC50,[17],3260 nM
COc1cccc(-c2nc(N)sc2-c2ccc3ncccc3n2)c1,IC50,[15],260 nM
same,IC50,[17],180 nM
Nc1nc(-c2ccccc2)c(-c2ccc3ncccc3n2)s1,ΔTm,Cryptosporidium parvum [14],4.2 °C
same,IC50,[15],190 nM
same,IC50,[17],42 nM
Nc1nc(-c2cc(Cl)cc(Cl)c2)c(-c2ccc3ncccc3n2)s1,IC50,[15],3500 nM
same,IC50,[17],> 10000 nM
same,EC50,Cryptosporidium parvum [22],Not Active
CCc1cccc(-c2nc(N)sc2-c2ccc3ncccc3n2)c1,IC50,[15],74 nM
same,IC50,[17],> 10000 nM
Cc1cc(-c2nc(N)sc2-c2ccc3ncccc3n2)ccc1F,IC50,[15],73 nM
same,IC50,[17],140 nM
CC(C)(C)n1nc(-c2cccc3ccccc23)c2c(N)ncnc21,EC50,Cryptosporidium parvum [34],2560 nM
same,EC50,Cryptosporidium parvum [22]; [37],4100 nM
same,Ratio,[29],1
CC(C)c1cccc(-c2nc(N)sc2-c2ccc3ncccc3n2)c1,ΔTm,Cryptosporidium parvum [14],1 °C
same,IC50,[15],> 10000 nM
same,IC50,[17],> 10000 nM
Nc1nc(-c2cccc(C(F)(F)F)c2)c(-c2ccc3ncccc3n2)s1,IC50,[15],350 nM
same,IC50,[17],1200 nM
Cc1ccc(-c2nc(N)sc2-c2ccc3ncccc3n2)cc1C,ΔTm,Cryptosporidium parvum [14],0.82 °C
same,IC50,[15],19 nM
same,IC50,[17],2900 nM
same,EC50,Cryptosporidium parvum [22]; [37],3900 nM
same,Ratio,[29],204
same,Ratio,[30],1.3
Nc1nc(-c2cccc(F)c2)c(-c2ccc3ncccc3n2)s1,efflux ratio,[35],< 1
same,Papp,[36],16 ×10⁻⁶ cm/s
same,ΔTm,Cryptosporidium parvum [14],4.9 °C
same,IC50,[15],210 nM
same,IC50,[17],220 nM
same,EC50,Cryptosporidium parvum [22]; [37],1300 nM
same,Ratio,[29],6
same,Ratio,[30],6
